Consider 23 molecules from ChEMBL document CHEMBL1641390, “Structure and cytotoxicity of diterpenoids from Isodon eriocalyx” (J Nat Prod, 2010).

Format in all cases: functional, cell-based
One assay relates to Bel-7402. Kind of assay: Cytotoxicity against human Bel7402 cells after 72 hrs by sulforhodamine B assay. Particulars: Bel-7402, 72 h. In a few lines:
(§1)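 HT-29 and SK-OV-3 (ATCC) grown in McCoy's 5a, BEL-7402 (Shanghai Cell Bank) in RPMI 1640, all with 10% FBS. Cells plated 24 h, then exposed to five concentrations in duplicate for 72 h at 37 °C, 5% CO2. Saline vehicle control. TCA-fixed, SRB-stained, dye solubilized in 10 mM Tris, A510 read. Inhibition relative to control, expressed as IC50.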

The next assay has as its system HT-29. The assay is described as follows: Cytotoxicity against human HT-29 cells after 72 hrs by sulforhodamine B assay. Particulars: HT-29, 72 h. In a few lines: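 Cells plated 24 h, then exposed to five concentrations in duplicate for 72 h at 37 °C, 5% CO2. Saline vehicle control. TCA-fixed, SRB-stained, dye solubilized in 10 mM Tris, A510 read. Inhibition relative to control, expressed as IC50.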

The next assay concerns SK-OV-3. The assay is described as follows: Cytotoxicity against human SKOV3 cells after 72 hrs by sulforhodamine B assay. Particulars: SK-OV-3, 72 h. In a few lines: as §1

In the case of `C=C1C(=O)[C@]23C[C@H]1CC[C@H]2[C@]12CC[C@H](OC(C)=O)[C@@](C)(COC(C)=O)[C@H]1[C@H](O)[C@]3(O)OC2` [MAOECRYSTAL J], the IC50 with Bel-7402 was more than 10 µM; in the assay on HT-29, 4.2 µM; in the assay with SK-OV-3 it was 9.8 µM.
In the case of `C=C(C=O)[C@@H]1CC[C@@H]2[C@@H](C1)C(=O)[C@@H](O)[C@@H]1[C@](C)(COC(C)=O)[C@@H](OC(C)=O)CC[C@]12C`, the IC50 with Bel-7402, in the assay on HT-29 and with SK-OV-3 was more than 10 µM throughout.
Take `C=C1C(=O)[C@]23C[C@H]1C[C@@H](O)[C@H]2[C@]12CC[C@H](OC(C)=O)[C@@](C)(COC(C)=O)[C@H]1[C@H](O)[C@]3(O)OC2` [MAOESIN C]: the IC50 in the assay on Bel-7402, in the assay on HT-29 and in the assay on SK-OV-3 was more than 10 µM throughout.
As for `C=C(C=O)[C@@H]1CC[C@@H]2[C@@H](C1)C(=O)[C@@H](O)[C@@H]1[C@](C)(COC(C)=O)CC[C@H](O)[C@@]21C` [ERIOCASIN D], the IC50 in the assay on Bel-7402 was more than 10 µM; in the assay with HT-29, more than 10 µM; with SK-OV-3, 5.7 µM.
In the case of `C=C1C(=O)[C@@]23[C@H](O)C[C@@H]4C(C)(C)CC[C@H](O)[C@@]4(COC(C)=O)[C@@H]2CC[C@@H]1[C@H]3O` [HENRYIN], the values for the IC50 in the assay on Bel-7402, with HT-29 and in the assay on SK-OV-3 were more than 10 µM, 6 µM and 5.9 µM, respectively.
For the molecule `C=C(C=O)[C@@H]1CCC2=C(C1)C(=O)[C@@H](O)[C@@H]1C(C)(C)[C@H](O)CC[C@@]21C` [ERIOCASIN B], the IC50 in the assay with Bel-7402, in the assay with HT-29 and in the assay with SK-OV-3 was more than 10 µM in each case.
`C=C(C=O)[C@@H]1CC[C@@H]2[C@@H](C1)C(=O)[C@@H](O)[C@@H]1C(C)(C)[C@H](O)CC[C@@]21C`: the half-inhibitory concentration (IC50) in the assay on Bel-7402 is more than 10 µM; in the assay with HT-29, 8.1 µM; in the assay with SK-OV-3, 7.3 µM.
Regarding `C=C1C(=O)[C@]23C[C@H]1CC[C@H]2[C@@]12CO[C@@]3(O)[C@@H](OC(C)=O)[C@@H]1[C@@](C)(COC(C)=O)CC[C@H]2OC(C)=O` [MAOECRYSTAL R], the values for the IC50 in the assay on Bel-7402, in the assay on HT-29 and with SK-OV-3 were 4 µM, 2.4 µM and 3 µM, respectively.
Taken in the same sequence, the figures for `C=C1C(=O)[C@@]23[C@@H]4C[C@@H]5C(C)(C)CC[C@H](O)[C@@]5(C(OC)O4)[C@@H]2CC[C@@H]1[C@H]3O` (stereo partly drawn) [KAMEBACETAL A] were more than 10 µM, 9.8 µM and 4.7 µM.
Regarding `COc1cccc2c1C(=O)c1c(O)c3c(c(O)c1C2=O)C[C@@](O)(C(=O)CO)C[C@@H]3O[C@H]1C[C@H](N)[C@H](O)[C@H](C)O1` [DOXORUBICIN], the IC50 in the assay on Bel-7402 came out at 0.067 µM; in the assay on SK-OV-3, 0.17 µM.
In the case of `C=C1C(=O)[C@]23C[C@H]1C=C[C@H]2[C@]12CC[C@H](OC(C)=O)[C@@](C)(COC(C)=O)[C@H]1[C@H](O)[C@]3(O)OC2` [MAOESIN D], the half-inhibitory concentration (IC50) in the assay with Bel-7402 was more than 10 µM; in the assay on HT-29, 7.3 µM; in the assay with SK-OV-3, more than 10 µM.
`C=C1C(OC(C)=O)[C@]23C[C@H]1CC[C@H]2[C@@]1(CC[C@H](OC(C)=O)[C@@](C)(COC(C)=O)[C@H]1C=O)COC3=O` (stereo partly drawn) [MAOESIN F]: the IC50 with Bel-7402, in the assay with HT-29 and with SK-OV-3 was more than 10 µM each time.
With `C=C(C=O)[C@@H]1CC[C@@H]2[C@@H](C1)C(=O)[C@@H](O)[C@@H]1[C@](C)(COC(C)=O)[C@@H](O)CC[C@]12C` [ERIOCASIN C], the half-inhibitory concentration (IC50) with Bel-7402, with HT-29 and with SK-OV-3 was more than 10 µM in each case.
Regarding `C=C(CO)[C@@H]1C[C@@H](OC(C)=O)[C@@H]2[C@@H](C1)C(=O)[C@@H](O)[C@@H]1C(C)(C)CCC[C@@]21C` [ERIOCASIN E], the half-maximal inhibitory concentration (IC50) in the assay on Bel-7402, with HT-29 and with SK-OV-3 was more than 10 µM in each case.
In the case of `C=C1C(=O)[C@]23C[C@H]1CC[C@H]2[C@@]12CO[C@@]3(O)[C@@H](O)[C@@H]1C(C)(C)CC[C@@H]2OC(C)=O` [EFFUSANIN B], the concentration for half-maximal inhibition (IC50) amounted to 7.3 µM with Bel-7402, 4.1 µM in the assay with HT-29 and 2.1 µM in the assay with SK-OV-3.
On to `C=C1C(=O)[C@@]23C[C@H]1C[C@H]1O[C@H](O)[C@@H]4[C@](C)(COC(C)=O)CC[C@@H](OC2=O)[C@@]4(CO)[C@H]13` [MAOESIN A], for which the concentration for half-maximal inhibition (IC50) in the assay on Bel-7402, in the assay with HT-29 and with SK-OV-3 was more than 10 µM in each case.
Consider `C=C1C(O)[C@]23C[C@H]1CC[C@H]2[C@@]1(C)[C@H]([C@H](OC(C)=O)C3=O)[C@](C)(COC(C)=O)CC[C@@H]1O` (stereo partly drawn) [MAOESIN E], for which the IC50 with Bel-7402, with HT-29 and in the assay with SK-OV-3 was more than 10 µM each time.
Regarding `C=C1C(=O)[C@]23C[C@H]1CC[C@H]2[C@]12CCC[C@@](C)(COC(C)=O)[C@H]1[C@H](O)[C@]3(O)OC2` [LONGIKAURIN C], the IC50 in the assay on Bel-7402 stood at 2.9 µM; with HT-29 it was 2.1 µM; in the assay with SK-OV-3 it was 3.3 µM.
As for `C=C1[C@H]2C[C@@H](O)C3(C(=O)C[C@@H]4[C@](C)(COC(C)=O)CCC[C@@]4(C)[C@@H]3C2)[C@@H]1O` [ERIOCATISIN A], the IC50 with Bel-7402, in the assay on HT-29 and in the assay with SK-OV-3 was more than 10 µM throughout.
For `C=C(C=O)[C@@H]1CC[C@@H]2[C@@H](C1)C(=O)[C@@H](O)[C@@H]1[C@](C)(COC(C)=O)[C@@H](OC(C)=O)C[C@H](O)[C@@]21C`, the half-inhibitory concentration (IC50) was more than 10 µM in the assay with Bel-7402, more than 10 µM with HT-29 and 5.1 µM in the assay on SK-OV-3.
In the case of `C=C1C(=O)[C@]23C[C@H]1CC[C@H]2[C@@]12CO[C@]3(O)[C@@H](O)[C@@H]1[C@](C)(COC(C)=O)CC[C@@H]2OC(C)=O` [EFFUSANIN D], the results for the 50% inhibitory concentration (IC50) in the assay on Bel-7402, in the assay with HT-29 and with SK-OV-3 were more than 10 µM, 5.9 µM and 9.1 µM, respectively.
Take `C=C1C(=O)[C@@]23C[C@H]1C[C@H]1OC(O)[C@@H]4[C@](C)(COC(C)=O)[C@H](OC(C)=O)C[C@@H](OC2=O)[C@@]4(CO)[C@H]13` (stereo partly drawn): the concentration for half-maximal inhibition (IC50) in the assay on Bel-7402, in the assay on HT-29 and with SK-OV-3 was more than 10 µM throughout.
Turning to `CC(=O)OC[C@]1(C)C(OC(C)=O)CC[C@]23CO[C@@](O)(C[C@@H]21)[C@]12C(=O)C4(CCC45C(=O)[C@]46[C@H](O)[C@H]5CC[C@H]4[C@]45CCC(OC(C)=O)[C@@](C)(COC(C)=O)[C@H]4C[C@]6(O)OC5)[C@H](CC[C@@H]31)[C@H]2O` (stereo partly drawn) [MAOECRYSTAL M], the half-maximal inhibitory concentration (IC50) in the assay on Bel-7402 was 6 µM; in the assay on HT-29 it was more than 10 µM; with SK-OV-3, 7 µM.
